{"source": "paper PMC5954213", "about": "(Molecular pharmaceutics, 2018)", "key": {"ova s/c BALB/c mice [1]": {"tested_on": "ova s/c BALB/c mice", "experiment": "Airway hyperresponsiveness", "type": "in vivo, mouse"}, "ova s/c BALB/c mice [2]": {"tested_on": "ova s/c BALB/c mice", "experiment": "Quantification of airway inflammatory cells in BALF by flow cytometry", "type": "in vivo, mouse"}, "ova s/c mice [3]": {"tested_on": "ova s/c mice", "experiment": "Mucin volume density in lung sections", "type": "in vivo, mouse"}, "[4]": {"tested_on": "guinea pig airway smooth muscle contracted with 1 μM substance P", "experiment": "Relaxation of substance P-contracted guinea pig tracheal rings"}, "[5]": {"experiment": "Pharmacokinetic profile in mouse blood, lungs and brain", "type": "in vivo", "how_it_was_run": "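Mice received a single oral gavage of 25 mg/kg test compound, suspended by grinding with PEG and then adding 2% HPMC (final vehicle 2% HPMC, 2.5% PEG). Blood, lung and brain were sampled over time and analysed by LC-MS/MS. Tmax, Cmax, AUC and elimination rate constant were calculated from the concentration-time profiles.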"}, "[6]": {"experiment": "In vitro microsomal stability, human", "type": "in vitro ADME"}, "[7]": {"experiment": "In vitro microsomal stability, mouse", "type": "in vitro ADME"}, "[8]": {"experiment": "Mouse plasma protein binding", "type": "in vitro ADME"}, "mice": {"tested_on": "mice", "experiment": "Sensorimotor coordination study using a rotarod apparatus", "type": "in vivo, mouse", "details": "100 mg/kg oral; 15 rpm, 3 minutes, three time points", "how_it_was_run": "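Mice were dosed orally with 100 mg/kg test compound or vehicle (2% HPMC, 2.5% PEG), n = 9. They were tested on a rotarod at 15 rpm for up to 3 min at three time points, and time balanced was recorded. The control was diazepam 5 mg/kg i.p. in 5% DMSO/35% propylene glycol/60% PBS.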"}, "[9]": {"tested_on": "CD4+ T lymphocytes isolated from ova s/c mice", "experiment": "Automated patch clamp with CD4+ T lymphocytes in the presence of 600 nM GABA", "type": "cell-based, mouse", "how_it_was_run": "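Splenic CD4+ T cells from ova s/c BALB/c mice were magnetically enriched after RBC lysis, then suspended at 5x10^6 cells/ml in extracellular solution (pH 7.4) with CsCl-based intracellular solution (pH 7.2). Automated whole-cell patch clamp was held at −80 mV. Test compound (final DMSO 0.1%) was applied for 3 s with 600 nM GABA, which was set as 100%. Eight independent runs, n = 12. EC50 and top came from a sigmoidal fit.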"}, "α1-3,5β3γ2 GABAARs": {"tested_on": "α1-3,5β3γ2 GABAARs", "type": "cell-based", "details": "0.1 μM or 1 μM, current evoked by GABA", "how_it_was_run": "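Cells were transiently transfected with the indicated α subunit plus β3 and γ2L. Mean enhancement of the GABA-evoked current by 0.1 or 1 μM test compound was measured by patch clamp, n = 5, mean ± SEM.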"}, "peripheral GABAAR": {"tested_on": "peripheral GABAAR", "experiment": "NIMH Psychoactive Drug Screening Program", "type": "binding", "details": "10 μM"}, "ova s/c mice [10]": {"tested_on": "ova s/c mice", "experiment": "EdU staining of lung sections", "type": "in vivo, mouse", "details": "100 mg/kg; compared to vehicle-treated ova s/c mice", "how_it_was_run": "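Ova s/c mice were dosed orally with test compound 100 mg/kg b.i.d. for 5 days or with vehicle. They received EdU 100 mg/kg i.p. once and were euthanized 4 h later. Lungs were formalin-fixed and paraffin-embedded, and 6 μm sections were permeabilized with 0.5% Triton X-100 for 20 min. EdU was click-labelled with Alexa Fluor 488 azide for 30 min in the dark, with Hoechst 33342 counterstain. Sections were read by fluorescence microscopy.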"}, "ova s/c mice [11]": {"tested_on": "ova s/c mice", "experiment": "Cytokine expression in lung homogenate", "type": "in vivo, mouse", "details": "100 mg/kg p.o. twice daily 5 days", "how_it_was_run": "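Male Balb/c mice were ova/alum-sensitized i.p. on days 0, 7 and 14, then challenged i.n. with ova for 5 days. During challenge they received test compound 100 mg/kg or vehicle (2% HPMC, 2.5% PEG) by oral gavage b.i.d. for 5 days. Snap-frozen whole lung was homogenized in T-PER with protease inhibitors and spun 10,000 rpm for 5 min. Supernatant went to a Th1/Th2/Th17 cytometric bead array on flow cytometry. n = 10/group, one-way ANOVA versus vehicle.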"}}, "note": "Entries after “also recorded” stand apart in the source; their conditions may differ."}
{"smiles": "OCc1cc(C(O)CNCCCCCCOCCCCc2ccccc2)ccc1O", "note": "(stereo not shown) [salmeterol, reference compound]", "values": [{"measurement": "effect on AHR (sRaw)", "setting": "ova s/c BALB/c mice [1]; 1 mg/kg p.o. b.i.d. 5 days", "value": "no anti-AHR effect"}, {"measurement": "effect on AHR (sRaw)", "setting": "ova s/c BALB/c mice [1]; single oral dose 10 mg/kg acutely before measurement (data not shown)", "value": "without any significant effect on AHR"}, {"measurement": "BALF eosinophil population", "setting": "ova s/c BALB/c mice [2]; 1 mg/kg p.o. b.i.d. 5 days", "value": "no significant effect"}, {"measurement": "BALF macrophage population", "setting": "ova s/c BALB/c mice [2]; 1 mg/kg p.o. b.i.d. 5 days", "value": "no significant effect"}, {"measurement": "number of BALF CD4+ T cells", "setting": "ova s/c BALB/c mice [2]; 1 mg/kg p.o. b.i.d. 5 days", "value": "reduced"}, {"measurement": "total inflammatory cells (leukocyte numbers) in BALF", "setting": "ova s/c BALB/c mice [2]; 1 mg/kg p.o. b.i.d. 5 days", "value": "did not significantly change"}, {"measurement": "mucous levels in the airways", "setting": "ova s/c mice [3]; 1 mg/kg b.i.d. 5 days", "value": "no effect"}]}
{"smiles": "C[C@H]1N=C(c2ccccc2F)c2cc(Br)ccc2-n2cnc(C(=O)O)c21", "note": "[MIDD0301]", "values": [{"measurement": "time to partial relaxation of muscle constriction", "setting": "[4]; 25 μM in organ bath", "value": "≤ 15", "unit": "min"}, {"measurement": "reversibility of relaxation effect", "setting": "[4]; ASM washed with buffer and contracted again with substance P", "value": "reversible"}, {"measurement": "pharmaceutically active concentration in tissue", "setting": "[4]; assuming tracheal concentration is 10% of organ bath concentration", "value": "single digit micromolar concentration"}, {"measurement": "smooth muscle relaxation compared with compound 2", "setting": "[4]; comparison with compound 2 data of ref 13", "value": "more pronounced smooth muscle relaxation"}, {"measurement": "concentration giving significant relaxation of pre-contracted smooth muscle", "setting": "[4]; substance P 1 μM, 60 minute assay, vs vehicle 0.1% DMSO", "value": "≥ 25", "unit": "µM"}, {"measurement": "effect on AHR (sRaw)", "setting": "ova s/c BALB/c mice [1]; 20 mg/kg p.o. b.i.d. 5 days, 12.5 mg/ml methacholine", "value": "downward trend; also recorded: did not reduce AHR significantly"}, {"measurement": "effect on AHR (sRaw)", "setting": "ova s/c BALB/c mice [1]; 50 mg/kg p.o. b.i.d. 5 days, 12.5 mg/ml methacholine", "value": "sufficient to overcome induced AHR"}, {"measurement": "effect on AHR (sRaw)", "setting": "ova s/c BALB/c mice [1]; 100 mg/kg p.o. b.i.d. 5 days, 12.5 mg/ml nebulized methacholine", "value": "significantly reduced AHR"}, {"measurement": "blood brain barrier penetration", "setting": "[5]; 25 mg/kg single oral", "value": "Poor"}, {"measurement": "Tmax", "setting": "[5]; blood and lung, 25 mg/kg single oral", "value": "≤ 0.667", "unit": "h"}, {"measurement": "AUC", "setting": "[5]; blood, 25 mg/kg single oral", "value": 2087.1, "unit": "µg·min/g"}, {"measurement": "Cmax", "setting": "[5]; blood, 25 mg/kg single oral", "value": 8.24, "unit": "µg/g"}, {"measurement": "half-life", "setting": "[5]; blood, 25 mg/kg single oral", "value": 13.9, "unit": "h"}, {"measurement": "rate of elimination", "setting": "[5]; blood, 25 mg/kg single oral", "value": 0.001, "unit": "min⁻¹"}, {"measurement": "AUC", "setting": "[5]; brain, 25 mg/kg single oral", "value": 107.7, "unit": "µg·min/g"}, {"measurement": "elimination rate compared with blood", "setting": "[5]; lung tissue, 25 mg/kg single oral", "value": "somewhat faster"}, {"measurement": "AUC", "setting": "[5]; lung, 25 mg/kg single oral", "value": 1390.5, "unit": "µg·min/g"}, {"measurement": "Cmax", "setting": "[5]; lungs, 25 mg/kg single oral", "value": 4.39, "unit": "µg/g"}, {"measurement": "half-life", "setting": "[5]; pharmacokinetic studies, as stated in abstract", "value": "~14", "unit": "h"}, {"measurement": "microsomal stability t1/2", "setting": "[6]", "value": 25.77, "unit": "h"}, {"measurement": "microsomal stability t1/2", "setting": "[7]", "value": 9.15, "unit": "h"}, {"measurement": "plasma protein binding", "setting": "[8]", "value": 88, "unit": "%"}, {"measurement": "sensorimotor inhibition on rotarod", "setting": "mice", "value": "absence of sensorimotor inhibition"}, {"measurement": "concentration at which current change saturated", "setting": "[9]; 600 nM GABA", "value": 100, "unit": "nM"}, {"measurement": "maximal potentiation", "setting": "[9]; 600 nM GABA = 100 %", "value": 512, "unit": "%"}, {"measurement": "EC50", "setting": "[9]; read-out: EC50 of current potentiation, 600 nM GABA", "value": 17, "unit": "nM"}, {"measurement": "activation of GABAARs among alpha subtypes tested", "setting": "α1-3,5β3γ2 GABAARs", "value": "activating GABAARs strongly"}, {"measurement": "binding", "setting": "peripheral GABAAR", "value": "no significant binding"}, {"measurement": "number of BALF CD4+ T cells", "setting": "ova s/c BALB/c mice [2]; 20 mg/kg p.o. b.i.d. 5 days", "value": "significantly reduced"}, {"measurement": "number of BALF CD4+ T cells", "setting": "ova s/c BALB/c mice [2]; 50 mg/kg p.o. b.i.d. 5 days", "value": "significantly reduced"}, {"measurement": "BALF F4/80+ cells (macrophages)", "setting": "ova s/c BALB/c mice [2]; 100 mg/kg p.o. b.i.d. 5 days", "value": "reduced their numbers significantly"}, {"measurement": "BALF Siglec F+ cell population (eosinophils/alveolar macrophages)", "setting": "ova s/c BALB/c mice [2]; 100 mg/kg p.o. b.i.d. 5 days", "value": "reduced their numbers significantly"}, {"measurement": "number of BALF CD4+ T cells", "setting": "ova s/c BALB/c mice [2]; 100 mg/kg p.o. b.i.d. 5 days", "value": "significantly reduced"}, {"measurement": "total inflammatory cells (CD45+) in BALF", "setting": "ova s/c BALB/c mice [2]; 100 mg/kg p.o. b.i.d. 5 days", "value": "significant suppression"}, {"measurement": "EdU cell staining of lung sections (alveolar region)", "setting": "ova s/c mice [10]", "value": "reduced cell staining"}, {"measurement": "mucous production in the airways (mucin volume density)", "setting": "ova s/c mice [3]; 20 mg/kg b.i.d. 5 days", "value": "did not produce a significant change"}, {"measurement": "mucous production in the airways (mucin volume density)", "setting": "ova s/c mice [3]; 50 mg/kg b.i.d. 5 days", "value": "did not produce a significant change"}, {"measurement": "mucous production in the airways (mucin volume density)", "setting": "ova s/c mice [3]; 100 mg/kg b.i.d. 5 days", "value": "did not produce a significant change"}, {"measurement": "IFN-γ concentration in lung homogenates", "setting": "ova s/c mice [11]", "value": "not altered significantly"}, {"measurement": "IL-2 concentration in lung homogenates", "setting": "ova s/c mice [11]", "value": "not altered significantly"}, {"measurement": "IL-6 concentration in lung homogenates", "setting": "ova s/c mice [11]", "value": "not altered significantly"}, {"measurement": "IL-10 expression in the lung", "setting": "ova s/c mice [11]", "value": "not significantly altered"}, {"measurement": "IL-17A levels in lung homogenates", "setting": "ova s/c mice [11]", "value": "significantly reduced"}, {"measurement": "lung TNF-α levels", "setting": "ova s/c mice [11]", "value": "decreased"}, {"measurement": "IL-4 levels in lung homogenates", "setting": "ova s/c mice [11]; vs vehicle-treated ova s/c mice", "value": "reduced"}]}
